Assay results gathered from unrelated publications.
Lines come from different studies, so protocols differ. pIC50: −log10 of the molar value. Values after ≈ are worked out from the molar mass of the structure shown.

`c1ccc(C2CCN(c3nc(-c4cnn5cccnc45)nc4ccccc34)C2)nc1` (stereo not shown) gave a pIC50 of 5.95 (Trypanosoma cruzi; parasite growth, imaging; U2OS; intracellular, amastigote).
The MIC of `Cc1ccc(CNC(=O)c2c(N)sc3c2CCCC3)cc1` is reported as 333 µM (≈ 100 µg/mL) (Mycobacterium tuberculosis; microbial growth, resazurin; H37RV).
For `CCOC(=O)c1ccc(-n2c(C)cc(/C=C/c3ccc(OC)cc3)c(C#N)c2=O)cc1`, the viability was 96% (HepG2; cell growth or viability, MTT; 6.25 µM, 24 h).
`Fc1cccc(F)c1-c1nc(N2CCC(c3ccccn3)C2)c2ccccc2n1` (stereo not shown) has a pIC50 of 5.01 (Trypanosoma cruzi; parasite growth, imaging; U2OS; intracellular, amastigote).
For `CCN1CCc2c(sc(N)c2C(=O)NCc2ccccc2)C1`, the MIC was greater than 300 µM (Mycobacterium tuberculosis; microbial growth, resazurin; H37RV).
`COc1ccc(NC(=O)c2c(Nc3ccccc3)sc(C#N)c2NC(=O)CNc2ccc(Cl)cc2)cc1` gave a viability of 86.1% (HepG2; cell growth or viability, SRB; 10 nM, 48 h).
For `CCOC(=O)c1ccc(-n2c(C)cc(/C=C/c3ccc(OCC)cc3)c(C#N)c2=O)cc1`, the viability was 72% (HepG2; cell growth or viability, MTT; 25 µM, 24 h).
For `N#Cc1ccccc1-c1nc(N2CCC(c3ccccn3)C2)c2ccccc2n1` (stereo not shown), the pIC50 was 5.23 (Trypanosoma cruzi; parasite growth, imaging; U2OS; intracellular, amastigote).
For `COc1ccc(NC(=O)c2c(Nc3ccccc3)sc(C(=O)NN=Cc3ccccc3)c2NC(C)=O)cc1`, the viability was 65.3% (HepG2; cell growth or viability, SRB; 10 µM, 48 h).
`CCOC(=O)c1c(NC(=O)c2c(F)c(F)c(F)c(F)c2F)sc2c1CCCC2` has an MIC of less than 50 µM (Mycobacterium tuberculosis; microbial growth, resazurin; H37RV).
The viability of `COc1ccc(NC(=O)c2c(Nc3ccccc3)sc(C#N)c2NC(=O)CNc2ccccc2Cl)cc1` is reported as 88.3% (HepG2; cell growth or viability, SRB; 10 nM, 48 h).
`Cc1ccc(CNC(=O)c2cc(-c3ccccc3)sc2N)cc1` has an MIC of greater than 300 µM (Mycobacterium tuberculosis; microbial growth, resazurin; H37RV).
`COc1ccc(NC(=O)c2c(Nc3ccccc3)sc(C#N)c2NC(=O)CNc2ccccc2)cc1` has a viability of 88.6% (HepG2; cell growth or viability, SRB; 1 µM, 48 h).
`CCOC(=O)c1ccc(-n2c(C)cc(C)c(C#N)c2=O)cc1` has a viability of 100% (HepG2; cell growth or viability, MTT; 3.125 µM, 24 h).
With `COc1ccc(NC(=O)c2c(Nc3ccccc3)sc(C(=O)NN=Cc3ccc(C)cc3)c2NC(C)=O)cc1` the viability was 89.2% (HepG2; cell growth or viability, SRB; 0.1 µM, 48 h).
For `CCN1CCc2c(sc(NC(=O)c3cc(C(F)(F)F)cc(C(F)(F)F)c3)c2C(=O)NCc2ccc(C)cc2)C1`, the MIC was 350 µM (≈ 199 µg/mL) (Mycobacterium tuberculosis; microbial growth, resazurin; H37RV).
